# Some of the results follow. Unmarked numbers belong to inactive results. Active and inactive are the calls of the source.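 The calls were made as follows: active = substances whose mean melting-temperature shift, as a percentage of the reference inhibitor's shift, reaches about 5.3% (limit read from the data); inactive = the rest.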
# Target: Carboxy-terminal domain RNA polymerase II polypeptide A small phosphatase 1 (Homo sapiens) (UniProt Q9GZU7)
# Experiment: SCP1 melting temperature change from compounds – biophysical, differential scanning fluorimetry, orthogonal assay for Scp-1 inhibitor project, confirmation (AID 540329);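 also: 0% = Tm of DMSO wells and 100% = Tm with sodium orthovanadate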
# Conditions: Recombinant SCP1, Sypro Orange thermal shift Tm; at 40 µM; hits give high values
# Method in brief: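 Test system: human Scp-1 phosphatase catalytic domain, residues 76-261. Input: Scp-1 from 10 µM stock. Incubation: Heating 20-95 °C, 0.03 °C/s ramp. Control set: vanadate reference. Buffer or medium: Tris acetate buffer at pH 5.5, with MgCl2 and Tween-20. Detection: differential scanning fluorimetry.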
# Carboxy-terminal domain RNA polymerase II polypeptide A small phosphatase 1 (Homo sapiens), sequence (Q9GZU7 76-261 limits assumed): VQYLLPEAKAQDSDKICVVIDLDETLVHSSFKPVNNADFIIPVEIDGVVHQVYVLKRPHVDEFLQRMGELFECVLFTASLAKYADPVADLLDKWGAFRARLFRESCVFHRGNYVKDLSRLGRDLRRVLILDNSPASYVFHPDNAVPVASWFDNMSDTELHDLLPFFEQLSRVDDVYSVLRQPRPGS
row,Compound,thermal shift relative to vanadate control
1,O=C(O)c1ccc(N/N=C/c2ccc3ncccc3c2)cc1,4.85%
2,C=C1c2cccc(OC)c2O[C@H](C(=O)OCC)[C@@H]1CCCCCC,-6.9%
3,CN(c1ccccc1)S(=O)(=O)c1ccc(Cl)c(C(=O)OCC(=O)NCc2ccco2)c1,-14.8%
4,COc1ccc(S(=O)(=O)c2c[nH]c(=S)[nH]c2=O)cc1Cl,13.1% (active)
5,Cc1c(CCC(=O)O)c(=O)oc2c(C)c(OCc3ccccc3Cl)ccc12,-3.47%
6,O=C(c1ccc(CS(=O)(=O)c2ccccc2)o1)N1CCN(c2ccccc2)CC1,-3.55%
7,O=C(N/N=C/c1ccco1)c1ccc(C(=O)N/N=C/c2ccco2)o1,-14.3%
8,CS(=O)(=O)C1=NN2C(=N)/C(=C\c3ccc(OCCOc4ccccc4)cc3)C(=O)N=C2S1,280% (active)
9,CCOc1ccccc1/C=c1\sc2nc(-c3ccco3)nn2c1=O,4.79%
10,Cc1ccn2c(=O)nc(SCC(=O)NCc3ccc4c(c3)OCO4)nc2c1,-9.63%
11,Cc1ccc(NC(=O)c2cc(-c3ccc(C)o3)nc3ccccc23)nc1,5.81% (active)
12,O=C(Cn1cc(/C=N/NC(=O)c2cccc(C(F)(F)F)c2)c2ccccc21)Nc1ccc(F)cc1,10.6% (active)
13,O=S(=O)(Nc1ccccc1Cl)c1cccc2nsnc12,-16.9%
14,COCCCn1c(Cc2csc(Nc3cccc(Cl)c3)n2)nnc1SCC(=O)OC1CCCCC1,-0.65%
15,COc1ccc(Cl)cc1C=CC=NNC(=O)c1ccncc1,-17.4%
16,O=C(CCS(=O)(=O)c1ccc(Br)cc1)NCCc1ccc(Cl)cc1,1.56%
17,Nn1cnnc1N/N=C/c1cc([N+](=O)[O-])c(Cl)cc1Cl,-3.64%
18,CC1CCN(c2ccc(S(=O)(=O)Nc3cc(C(=O)O)cc(C(=O)O)c3)cc2[N+](=O)[O-])CC1,15% (active)
19,N#Cc1c(-c2cccs2)nc(SCC(=O)c2ccc(Br)cc2)[nH]c1=O,-2.02%

row,Compound,thermal shift relative to vanadate control
1,N#Cc1ccccc1CN1C(=O)S/C(=C/c2cccn2-c2cccc(C(=O)O)c2)C1=O,1.96%
2,Cc1nn(-c2cc(Cl)ccc2N)c(=O)c2ccccc12,-6.02%
3,Cc1ccc(CCCOC(=O)C[N+]2(C)CCCC2)cc1,-9.83%
4,Cc1nnc(SCC(=O)Nc2ccc(S(=O)(=O)Nc3ccc(Cl)nn3)cc2)s1,3.43%
5,O=C(c1cc2c(s1)CCC2)N1CCN(c2ccccc2)CC1,-14.1%
6,CCc1ccc(NC(=O)CS(=O)CC(=O)NCCCc2ccccc2)cc1 (stereo not drawn),-12.5%
7,CCCCCN1CC(O)=C(c2nc(-c3ccc(Cl)cc3)cs2)C1=N,-7.73%
8,COc1ccc(NC(=O)CN(C)C(=O)/C=C/c2cn(Cc3ccccc3)nc2-c2cccnc2)cc1,-16.5%
9,Cc1c(CCC(=O)O)c(=O)oc2cc(OCc3ccc(Br)cc3)ccc12,-18.2%
10,O=C(Nc1cc(S(=O)(=O)N2CCCCC2)ccc1Cl)C1COc2ccccc2O1 (stereo not drawn),-12%
11,O=C1NN(c2ccccc2)C(=O)/C1=C/c1ccc(-c2cccc(C(=O)O)c2)o1,14.3% (active)
12,Cc1ccc(/C=C/C(=O)Nc2ccc([N+](=O)[O-])c(NC(=O)/C=C/c3ccc(C)o3)c2)o1,11% (active)
13,O=C(Nc1cccc(F)c1)c1cc(-c2ccco2)nc2ccccc12,-0.45%
14,COc1ccc(OCC(=O)NNC(=O)c2ccc(-c3ccccc3)cc2)cc1,2.47%
15,O=C(COc1ccc(-n2cnnn2)cc1)Nc1ccccc1Cl,-5.03%
16,O=C(CCNC(=O)c1ccccc1)NN=Cc1ccc(Br)o1,-12.5%
17,O=C(NNC(=O)c1ccc2ccccc2c1)c1ccc(Cl)cc1,-19.4%
18,Cc1ccc(NC(=O)COc2ccc(/C=N\NC(=O)c3cccnc3)cc2)cc1C,-4.33%
19,O=c1[nH]n(-c2ccc([N+](=O)[O-])cc2)c(=O)c2ccccc12,2.78%

# Source: PubChem BioAssay
